How the values were obtained:
[1] = organism: Homo sapiens; test: Toxicity in malaria patient assessed as duration of vomiting at quartile 2 of compound concentration; format: organism-based; conditions: in vivo
Method in brief: (§1)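 Mothers or guardians were questioned at each follow-up visit about the child's symptoms and drug intake. Children were grouped into quartiles by whole-blood chloroquine concentration 1 day after the end of treatment. Symptom frequency is given as n/N (%), and vomiting duration in days. Trend across quartiles was tested with the nonparametric test for trend.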

[2] = Plasma protein binding in healthy human; format: ADME, cell-free; conditions: read-out: PPB
[3] = organism: Homo sapiens; test: Toxicity in malaria patient assessed as vomiting on day 1 after treatment at quartile 4 of compound concentration; format: organism-based; conditions: in vivo; method in brief: as §1
[4] = Drug level in malaria patient whole blood on day 1; format: ADME, tissue-based; conditions: human, read-out: Drug uptake
Method in brief: (§2)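 Observational study of 102 children in Guinea-Bissau given chloroquine unsupervised under routine prescribing, usually split into two to three daily doses of 6.6 mg kg−1. Whole blood was drawn 1, 4 and 14 days after the last reported dose for chloroquine and desethylchloroquine analysis. Values are medians with interquartile range, in nM.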

[5] = organism: Homo sapiens; test: Toxicity in malaria patient assessed as vomiting on day 1 after treatment at quartile 2 of compound concentration; format: organism-based; conditions: in vivo; method in brief: as §1
[6] = Drug level in malaria patient whole blood on day 4; format: ADME, tissue-based; conditions: human, read-out: Drug uptake; method in brief: as §2
[7] = Volume of distribution in malaria patient; format: ADME, organism-based; conditions: human, in vivo
[8] = organism: Homo sapiens; test: Toxicity in malaria patient assessed as diarrhea on day 1 after treatment at quartile 1 of compound concentration; format: organism-based; conditions: in vivo; method in brief: as §1
[9] = organism: Homo sapiens; test: Toxicity in malaria patient assessed as diarrhea on day 1 after treatment at quartile 3 of compound concentration; format: organism-based; conditions: in vivo; method in brief: as §1
[10] = organism: Homo sapiens; test: Toxicity in malaria patient assessed as vomiting on day 1 after treatment at quartile 3 of compound concentration; format: organism-based; conditions: in vivo; method in brief: as §1
[11] = organism: Homo sapiens; test: Toxicity in malaria patient assessed as diarrhea on day 1 after treatment at quartile 2 of compound concentration; format: organism-based; conditions: in vivo; method in brief: as §1
[12] = organism: Homo sapiens; test: Toxicity in malaria patient assessed as vomiting on day 1 after treatment at quartile 1 of compound concentration; format: organism-based; conditions: in vivo; method in brief: as §1
[13] = Drug level in malaria patient whole blood on day 14; format: ADME, tissue-based; conditions: human, read-out: Drug uptake; method in brief: as §2
[14] = organism: Homo sapiens; test: Toxicity in malaria patient assessed as duration of vomiting at quartile 3 of compound concentration; format: organism-based; conditions: in vivo; method in brief: as §1
[15] = organism: Homo sapiens; test: Toxicity in malaria patient assessed as diarrhea on day 1 after treatment at quartile 4 of compound concentration; format: organism-based; conditions: in vivo; method in brief: as §1
[16] = organism: Homo sapiens; test: Toxicity in malaria patient assessed as duration of vomiting at quartile 4 of compound concentration; format: organism-based; conditions: in vivo; method in brief: as §1
[17] = organism: Homo sapiens; test: Toxicity in malaria patient assessed as duration of vomiting at quartile 1 of compound concentration; format: organism-based; conditions: in vivo; method in brief: as §1
[18] = Drug level in malaria patient whole blood assessed as desethychloroquine level on day 14; format: ADME, tissue-based; conditions: human, read-out: Drug uptake; method in brief: as §2
[19] = Drug level in malaria patient whole blood assessed as desethychloroquine level on day 4; format: ADME, tissue-based; conditions: human, read-out: Drug uptake; method in brief: as §2
[20] = Drug level in malaria patient whole blood assessed as desethychloroquine level on day 1; format: ADME, tissue-based; conditions: human, read-out: Drug uptake; method in brief: as §2

Row | Structure (SMILES) | Time [1] | fraction unbound [2] | Activity [3] | concentration [4] | Activity [5] | concentration [6] | Vd [7] | Activity [8] | Activity [9] | Activity [10] | Activity [11] | Activity [12] | concentration [13] | Time [14] | Activity [15] | Time [16] | Time [17] | concentration [18] | concentration [19] | concentration [20]
1 | CCN(CC)CCCC(C)Nc1ccnc2cc(Cl)ccc12 (stereo not given) [CHLOROQUINE] | 1.1 days | 0.5 | 8% | 0.894 µM | 24% | 0.626 µM | > 100 L/kg | 42% | 33% | 14% | 64% | 25% | 0.204 µM | 0.5 days | 21% | 0.5 days | 1.4 days | – | – | –
2 | CCNCCCC(C)Nc1ccnc2cc(Cl)ccc12 (stereo not given) [DESETHYLCHLOROQUINE] | – | – | – | – | – | – | – | – | – | – | – | – | – | – | – | – | – | 0.181 µM | 0.446 µM | 0.638 µM

— ChEMBL document CHEMBL1649116, “Chloroquine is grossly overdosed and overused but well tolerated in Guinea-bissau” (Antimicrob Agents Chemother, 2009)
